In ChEMBL document CHEMBL5247575 (J Med Chem, 2018):
In brackets after ≈: the same amount, converted by molar mass.

Experiments:
[1] = test system: Acinetobacter baumannii; assay: Synergistic antibacterial activity against ADC deleted Acinetobacter baumannii transfected with pWH1266 producing OXA-24/40 assessed as meropenem MIC at 8 ug/ml by broth microdilution method; type: functional; settings: dose 8 µg/ml
[2] = test system: Klebsiella pneumoniae; assay: Synergistic antibacterial activity against Klebsiella pneumoniae 660/1568 producing KPC-3 assessed as meropenem MIC at 8 ug/ml by broth microdilution method; type: functional; settings: dose 8 µg/ml
How it was run: (§1)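 Broth microdilution per CLSI guidelines, using custom frozen panels. […] Each partner drug was also tested alone. MICs were run in triplicate and the modal value is reported.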

[3] = test system: Pseudomonas aeruginosa; assay: Synergistic antibacterial activity against Pseudomonas aeruginosa CL232 assessed as cefepime MIC at 8 ug/ml by broth microdilution method; type: functional; settings: dose 8 µg/ml
[4] = test system: Escherichia coli; assay: Synergistic antibacterial activity against Escherichia coli DH10B transfected with pBR322-catI-KPC-2 assessed as meropenem MIC at 4 ug/ml by broth microdilution method; type: functional; settings: dose 4 µg/ml; how it was run: as §1
[5] = test system: Klebsiella pneumoniae; assay: Synergistic antibacterial activity against Klebsiella pneumoniae 1315/2198 producing KPC-3 assessed as meropenem MIC at 4 ug/ml by broth microdilution method; type: functional; settings: dose 4 µg/ml; how it was run: as §1
[6] = test system: Acinetobacter baumannii; assay: Synergistic antibacterial activity against Acinetobacter baumannii PR408 producing OXA-24/40 assessed as meropenem MIC at 8 ug/ml by broth microdilution method; type: functional; settings: dose 8 µg/ml
[7] = test system: Bacteria; assay: Inhibition of bacteria OXA-48 assessed as half life using nitrocefin as substrate
[8] = test system: Klebsiella pneumoniae; assay: Synergistic antibacterial activity against Klebsiella pneumoniae 761/1723 producing KPC-3 assessed as cefepime MIC at 8 ug/ml by broth microdilution method; type: functional; settings: dose 8 µg/ml; how it was run: as §1
[9] = test system: Escherichia coli; assay: Synergistic antibacterial activity against Escherichia coli DH10B transfected with pBC SK (-) OXA-48 assessed as meropenem MIC at 8 ug/ml by broth microdilution method; type: functional; settings: dose 8 µg/ml; how it was run: as §1
[10] = test system: Klebsiella pneumoniae; assay: Synergistic antibacterial activity against Klebsiella pneumoniae jefferson 1773 producing OXA-181 assessed as cefepime MIC at 8 ug/ml by broth microdilution method; type: functional; settings: dose 8 µg/ml
[11] = test system: Klebsiella pneumoniae; assay: Synergistic antibacterial activity against Klebsiella pneumoniae 660/1568 producing KPC-3 assessed as cefepime MIC at 8 ug/ml by broth microdilution method; type: functional; settings: dose 8 µg/ml; how it was run: as §1
[12] = test system: Acinetobacter baumannii; assay: Synergistic antibacterial activity against ADC deleted Acinetobacter baumannii assessed as meropenem MIC at 8 ug/ml by broth microdilution method; type: functional; settings: dose 8 µg/ml
[13] = test system: Klebsiella pneumoniae; assay: Synergistic antibacterial activity against Klebsiella pneumoniae 1084/1957 producing KPC-3 assessed as meropenem MIC at 8 ug/ml by broth microdilution method; type: functional; settings: dose 8 µg/ml; how it was run: as §1
[14] = test system: Acinetobacter baumannii; assay: Synergistic antibacterial activity against ADC deleted Acinetobacter baumannii transfected with pWH1266 OXA-23 assessed as cefepime MIC at 4 ug/ml by broth microdilution method; type: functional; settings: dose 4 µg/ml
[15] = test system: Klebsiella pneumoniae; assay: Synergistic antibacterial activity against Klebsiella pneumoniae 901/1860 producing KPC-3 assessed as cefepime MIC at 8 ug/ml by broth microdilution method; type: functional; settings: dose 8 µg/ml
[16] = test system: Acinetobacter baumannii; assay: Synergistic antibacterial activity against Acinetobacter baumannii PR440 producing OXA-23/24/40 assessed as meropenem MIC at 4 ug/ml by broth microdilution method; type: functional; settings: dose 4 µg/ml
[17] = test system: Klebsiella pneumoniae; assay: Synergistic antibacterial activity against Klebsiella pneumoniae 935/1884 producing KPC-3 assessed as cefepime MIC at 8 ug/ml by broth microdilution method; type: functional; settings: dose 8 µg/ml
[18] = test system: Acinetobacter baumannii; assay: Synergistic antibacterial activity against ADC deleted Acinetobacter baumannii assessed as meropenem MIC at 4 ug/ml by broth microdilution method; type: functional; settings: dose 4 µg/ml
[19] = test system: Acinetobacter baumannii; assay: Synergistic antibacterial activity against Acinetobacter baumannii PR381 producing OXA-24/40 assessed as cefepime MIC at 8 ug/ml by broth microdilution method; type: functional; settings: dose 8 µg/ml
[20] = test system: Bacteria; assay: Inhibition of bacteria ADC-7 assessed as Koff rate using nitrocefin as substrate incubated for 30 mins
[21] = test system: Acinetobacter baumannii; assay: Synergistic antibacterial activity against Acinetobacter baumannii PR474 producing OXA-23/24/40 assessed as cefepime MIC at 4 ug/ml by broth microdilution method; type: functional; settings: dose 4 µg/ml
[22] = test system: Klebsiella pneumoniae; assay: Synergistic antibacterial activity against Klebsiella pneumoniae 901/1860 producing KPC-3 assessed as cefepime MIC at 4 ug/ml by broth microdilution method; type: functional; settings: dose 4 µg/ml
[23] = test system: Klebsiella pneumoniae; assay: Synergistic antibacterial activity against Klebsiella pneumoniae NY BS producing OXA-232 assessed as cefepime MIC at 4 ug/ml by broth microdilution method; type: functional; settings: dose 4 µg/ml
[24] = test system: Klebsiella pneumoniae; assay: Synergistic antibacterial activity against Klebsiella pneumoniae 660/1568 producing KPC-3 assessed as meropenem MIC at 4 ug/ml by broth microdilution method; type: functional; settings: dose 4 µg/ml; how it was run: as §1
[25] = test system: Klebsiella pneumoniae; assay: Synergistic antibacterial activity against Klebsiella pneumoniae jefferson 1775 producing OXA-48 assessed as meropenem MIC at 4 ug/ml by broth microdilution method; type: functional; settings: dose 4 µg/ml
[26] = test system: Klebsiella pneumoniae; assay: Synergistic antibacterial activity against Klebsiella pneumoniae 11978 producing OXA-48 assessed as meropenem MIC at 4 ug/ml by broth microdilution method; type: functional; settings: dose 4 µg/ml; how it was run: as §1
[27] = test system: Klebsiella pneumoniae; assay: Synergistic antibacterial activity against Klebsiella pneumoniae 935/1884 producing KPC-3 assessed as meropenem MIC at 8 ug/ml by broth microdilution method; type: functional; settings: dose 8 µg/ml
[28] = test system: Klebsiella pneumoniae; assay: Synergistic antibacterial activity against Klebsiella pneumoniae 977/1916 producing KPC-3 assessed as meropenem MIC at 8 ug/ml by broth microdilution method; type: functional; settings: dose 8 µg/ml
[29] = test system: Pseudomonas aeruginosa; assay: Antibacterial activity against Pseudomonas aeruginosa CL232 by broth microdilution method; type: functional
[30] = test system: Klebsiella pneumoniae; assay: Synergistic antibacterial activity against Klebsiella pneumoniae 440/1360 producing KPC-2 assessed as meropenem MIC at 8 ug/ml by broth microdilution method; type: functional; settings: dose 8 µg/ml; how it was run: as §1
[31] = test system: Bacteria; assay: Inhibition of bacteria OXA-48 assessed as Koff rate using nitrocefin as substrate incubated for 30 mins
[32] = test system: Acinetobacter baumannii; assay: Synergistic antibacterial activity against Acinetobacter baumannii PR448 producing OXA-23 assessed as meropenem MIC at 4 ug/ml by broth microdilution method; type: functional; settings: dose 4 µg/ml
[33] = test system: Klebsiella pneumoniae; assay: Synergistic antibacterial activity against Klebsiella pneumoniae 729/1679 producing KPC-3 assessed as cefepime MIC at 8 ug/ml by broth microdilution method; type: functional; settings: dose 8 µg/ml; how it was run: as §1
[34] = test system: Escherichia coli; assay: Antibacterial activity against Escherichia coli DH10B transfected with pBC SK (-) PDC-3 by broth microdilution method; type: functional
[35] = test system: Acinetobacter baumannii; assay: Synergistic antibacterial activity against Acinetobacter baumannii PR323 producing OXA-24/40 assessed as cefepime MIC at 4 ug/ml by broth microdilution method; type: functional; settings: dose 4 µg/ml
[36] = test system: Acinetobacter baumannii; assay: Synergistic antibacterial activity against ADC deleted Acinetobacter baumannii assessed as cefepime MIC at 4 ug/ml by broth microdilution method; type: functional; settings: dose 4 µg/ml
[37] = test system: Acinetobacter baumannii; assay: Synergistic antibacterial activity against Acinetobacter baumannii PR408 producing OXA-24/40 assessed as meropenem MIC at 4 ug/ml by broth microdilution method; type: functional; settings: dose 4 µg/ml
[38] = test system: Escherichia coli; assay: Synergistic antibacterial activity against Escherichia coli DH10B transfected with pBC SK (-) KPC-3 assessed as meropenem MIC at 4 ug/ml by broth microdilution method; type: functional; settings: dose 4 µg/ml
[39] = test system: Klebsiella pneumoniae; assay: Synergistic antibacterial activity against Klebsiella pneumoniae CAV 1636 producing OXA-181 assessed as cefepime MIC at 4 ug/ml by broth microdilution method; type: functional; settings: dose 4 µg/ml
[40] = test system: Pseudomonas aeruginosa; assay: Synergistic antibacterial activity against Pseudomonas aeruginosa 776 assessed as cefepime MIC at 4 ug/ml by broth microdilution method; type: functional; settings: dose 4 µg/ml
[41] = test system: Pseudomonas aeruginosa; assay: Antibacterial activity against Pseudomonas aeruginosa 776 by broth microdilution method; type: functional

## N#C[C@@H]1CC[C@@H]2CN1C(=O)N2OS(=O)(=O)[O-].[Na+]
[1]
  MIC: > 16 µg/mL
[2]
  MIC: ≤ 0.12 µg/mL
[3]
  MIC: > 16 µg/mL
[4]
  MIC: ≤ 0.12 µg/mL
[5]
  MIC: ≤ 0.12 µg/mL
[6]
  MIC: > 16 µg/mL
[7]
  T1/2: 13 min
[8]
  MIC: ≤ 0.12 µg/mL
[9]
  MIC: ≤ 0.12 µg/mL
[10]
  MIC: 1 µg/mL
[11]
  MIC: 0.25 µg/mL
[12]
  MIC: ≤ 0.12 µg/mL
[13]
  MIC: ≤ 0.12 µg/mL
[14]
  MIC: 2 µg/mL
[15]
  MIC: ≤ 0.12 µg/mL
[16]
  MIC: 4 µg/mL
[17]
  MIC: ≤ 0.12 µg/mL
[18]
  MIC: ≤ 0.12 µg/mL
[19]
  MIC: 16 µg/mL
[20]
  K: 1 10^-3/s
[21]
  MIC: 8 µg/mL
[22]
  MIC: ≤ 0.12 µg/mL
[23]
  MIC: 0.5 µg/mL
[24]
  MIC: ≤ 0.12 µg/mL
[25]
  MIC: ≤ 0.12 µg/mL
[26]
  MIC: ≤ 0.12 µg/mL
[27]
  MIC: ≤ 0.12 µg/mL
[28]
  MIC: ≤ 0.12 µg/mL
[29]
  MIC: > 16 µg/mL
[30]
  MIC: ≤ 0.12 µg/mL
[31]
  K: 9 10^-4/s
[32]
  MIC: 2 µg/mL
[33]
  MIC: 0.25 µg/mL
[34]
  MIC: > 16 µg/mL
[35]
  MIC: > 16 µg/mL
[36]
  MIC: 0.5 µg/mL
[37]
  MIC: > 16 µg/mL
[38]
  MIC: ≤ 0.12 µg/mL
[39]
  MIC: 0.5 µg/mL

## O=C(NNC(=O)[C@@H]1CC[C@@H]2CN1C(=O)N2OS(=O)(=O)O)[C@@H]1CCNC1
[1]
  MIC: > 16 µg/mL
[2]
  MIC: ≤ 0.12 µg/mL
[3]
  MIC: 4 µg/mL
[4]
  MIC: ≤ 0.12 µg/mL
[5]
  MIC: ≤ 0.12 µg/mL
[6]
  MIC: > 16 µg/mL
[8]
  MIC: ≤ 0.12 µg/mL
[9]
  MIC: ≤ 0.12 µg/mL
[10]
  MIC: ≤ 0.12 µg/mL
[11]
  MIC: ≤ 0.12 µg/mL
[12]
  MIC: ≤ 0.12 µg/mL
[13]
  MIC: ≤ 0.12 µg/mL
[14]
  MIC: 16 µg/mL
[15]
  MIC: ≤ 0.12 µg/mL
[40]
  MIC: 16 µg/mL
[16]
  MIC: > 16 µg/mL
[17]
  MIC: ≤ 0.12 µg/mL
[18]
  MIC: > 16 µg/mL
[19]
  MIC: 16 µg/mL
[20]
  K: 9 10^-4/s
[21]
  MIC: 8 µg/mL
[22]
  MIC: ≤ 0.12 µg/mL
[23]
  MIC: ≤ 0.12 µg/mL
[24]
  MIC: ≤ 0.12 µg/mL
[25]
  MIC: ≤ 0.12 µg/mL
[41]
  MIC: 8 µg/mL (≈ 21.2 µM)
[27]
  MIC: ≤ 0.12 µg/mL
[28]
  MIC: ≤ 0.12 µg/mL
[30]
  MIC: ≤ 0.12 µg/mL
[32]
  MIC: > 16 µg/mL
[33]
  MIC: ≤ 0.12 µg/mL
[35]
  MIC: 4 µg/mL
[36]
  MIC: 0.5 µg/mL
[37]
  MIC: > 16 µg/mL
[38]
  MIC: ≤ 0.12 µg/mL
[39]
  MIC: ≤ 0.12 µg/mL
